Test results as given in ChEMBL document CHEMBL2146441, “2,6-Disubstituted imidazo[2,1-b][1,3,4]thiadiazoles: search for anticancer agents” (2012).

How the values were obtained:
Type in all cases: functional
[1] = tested on: MDA-MB-435; experiment: Cytotoxicity against human MDA-MB-435 cells assessed as cell growth at 10^-6 M after 48 hrs by SRB assay; details: MDA-MB-435, 48 h, read-out: Activity
[2] = tested on: COLO; experiment: Cytotoxicity against human COLO […] cells assessed as cell growth at 10^-7 M after 48 hrs by SRB assay; details: read-out: Activity
In short: (§1)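 NCI-60 screen: lines kept in RPMI 1640 with 5% FBS, seeded at 5000–40,000 cells/well by doubling time, preincubated 24 h at 37 °C in 5% CO2. Time-zero plates TCA-fixed at drug addition. DMSO stocks diluted in medium, 48 h exposure. Fixation in cold TCA (final 10% adherent, 16% suspension), 0.4% SRB stain, solubilised in 10 mM Tris base, A515. Percent growth computed against control and time-zero.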

[3] = tested on: HT-29; experiment: Cytotoxicity against human HT-29 cells assessed as cell growth at 10^-4 M after 48 hrs by SRB assay; details: HT-29, 48 h, read-out: Activity
In short: (§2)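 NCI-60 five-dose screen. Cells were grown in RPMI 1640 with 5% FBS and seeded at 5000–40,000 cells/well according to doubling time. They were pre-incubated 24 h at 37 °C in 5% CO₂, and time-zero (Tz) plates were TCA-fixed at drug addition. Five 10-fold dilutions of DMSO stock were applied for 48 h. Read-out was SRB staining, 515 nm absorbance, with percent growth calculated versus Tz and untreated control.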

[4] = tested on: T47D; experiment: Cytotoxicity against human T47D cells assessed as cell growth at 10^-6 M after 48 hrs by SRB assay; details: read-out: Activity
[5] = tested on: SF-268; experiment: Cytotoxicity against human SF268 cells assessed as cell growth at 10^-5 M after 48 hrs by SRB assay; details: SF-268, 48 h, read-out: Activity
[6] = tested on: DU-145; experiment: Growth inhibition of human DU145 cells after 48 hrs by SRB assay; details: DU-145, 48 h
In short: (§3)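 Same 48 h NCI-60 five-dose SRB protocol. Adherent lines were fixed with cold TCA at 10% final; suspension lines such as CCRF-CEM were fixed with 16% final TCA. Stain was 0.4% SRB in 1% acetic acid for 10 min, solubilized in 10 mM Tris base and read at 515 nm. GI50 came from log concentration–growth curves, solving [(Ti−Tz)/(C−Tz)]×100 = 50.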

[7] = tested on: HCC 2998; experiment: Cytotoxicity against human HCC2998 cells assessed as cell growth at 10^-5 M after 48 hrs by SRB assay; details: HCC 2998, 48 h, read-out: Activity; in short: as §2
[8] = tested on: SK-MEL-28; experiment: Cytotoxicity against human SK-MEL-28 cells assessed as cell growth at 10^-7 M after 48 hrs by SRB assay; details: SK-MEL-28, 48 h, read-out: Activity
[9] = tested on: PC-3; experiment: Cytotoxicity against human PC3 cells assessed as cell growth at 10^-5 M after 48 hrs by SRB assay; details: PC-3, 48 h, read-out: Activity
[10] = Cytotoxicity against human RPMI8266 cells assessed as cell growth at 10^-4 M after 48 hrs by SRB assay; details: RPMI8266, 48 h, read-out: Activity
[11] = tested on: NCI-H522; experiment: Cytotoxicity against human NCI-H522 cells assessed as cell growth at 10^-5 M after 48 hrs by SRB assay; details: NCI-H522, 48 h, read-out: Activity
[12] = tested on: OVCAR-4; experiment: Cytotoxicity against human OVCAR4 cells assessed as cell growth at 10^-4 M after 48 hrs by SRB assay; details: OVCAR-4, 48 h, read-out: Activity
[13] = tested on: 786-0; experiment: Cytotoxicity against human 786-0 cells assessed as cell growth at 10^-8 M after 48 hrs by SRB assay; details: 786-0, 48 h, read-out: Activity; in short: as §1
[14] = tested on: CAKI-1; experiment: Cytotoxicity against human Caki1 cells assessed as cell growth at 10^-7 M after 48 hrs by SRB assay; details: CAKI-1, 48 h, read-out: Activity; in short: as §1
[15] = tested on: SF-295; experiment: Growth inhibition of human SF295 cells after 48 hrs by SRB assay; details: SF-295, 48 h; for CC50: read-out: LC50 (the source's name)
In short: (§4)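 Adherent NCI-60 lines grown in RPMI 1640 with 5% FBS, seeded at 5000–40,000 cells/well, and preincubated 24 h at 37 °C, 5% CO2. Compound, stocked in DMSO, given either once at 10^-5 M or at five 10-fold dilutions for 48 h. Cells fixed with cold TCA (final 10%), stained with 0.4% SRB, and read at 515 nm. GI50 taken as 50% reduction in net protein increase versus time-zero and control plates.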

[16] = tested on: OVCAR-5; experiment: Cytotoxicity against human OVCAR5 cells assessed as cell growth at 10^-7 M after 48 hrs by SRB assay; details: OVCAR-5, 48 h, read-out: Activity
[17] = tested on: KM12; experiment: Growth inhibition of human KM12 cells after 48 hrs by SRB assay; details: KM12, 48 h; in short: as §4
[18] = tested on: MDA-MB-435; experiment: Growth inhibition of human MDA-MB-435 cells after 48 hrs by SRB assay; details: MDA-MB-435, 48 h; in short: as §4
[19] = tested on: MDA-MB-468; experiment: Cytotoxicity against human MDA-MB-468 cells assessed as cell growth at 10^-5 M after 48 hrs by SRB assay; details: MDA-MB-468, 48 h, read-out: Activity
[20] = tested on: COLO; experiment: Cytotoxicity against human COLO […] cells assessed as cell growth at 10^-8 M after 48 hrs by SRB assay; details: read-out: Activity; in short: as §1
[21] = tested on: PC-3; experiment: Cytotoxicity against human PC3 cells assessed as cell growth at 10^-4 M after 48 hrs by SRB assay; details: PC-3, 48 h, read-out: Activity
[22] = tested on: U-251; experiment: Cytotoxicity against human U251 cells assessed as cell growth at 10^-5 M after 48 hrs by SRB assay; details: U-251, 48 h, read-out: Activity
[23] = tested on: SK-MEL-2; experiment: Cytotoxicity against human SK-MEL-2 cells assessed as cell growth at 10^-4 M after 48 hrs by SRB assay; details: SK-MEL-2, 48 h, read-out: Activity
[24] = tested on: NCI-H322M; experiment: Cytotoxicity against human NCI-H322M cells assessed as cell growth at 10^-8 M after 48 hrs by SRB assay; details: read-out: Activity
[25] = tested on: A549; experiment: Growth inhibition of human A549 cells after 48 hrs by SRB assay; details: A549, 48 h; for CC50: read-out: LC50 (the source's name); in short: as §3
[26] = tested on: LOX IMVI; experiment: Cytotoxicity against human LOXIMVI cells assessed as cell growth at 10^-6 M after 48 hrs by SRB assay; details: read-out: Activity
[27] = tested on: EKVX; experiment: Cytotoxicity against human EKVX cells assessed as cell growth at 10^-8 M after 48 hrs by SRB assay; details: read-out: Activity; in short: as §1
[28] = tested on: SN12C; experiment: Cytotoxicity against human SN12C cells assessed as cell growth at 10^-8 M after 48 hrs by SRB assay; details: read-out: Activity

Compound `COc1ccc(-c2nn3cc(-c4ccc(O)cc4O)nc3s2)cc1` has a growth at 1 µM [1] of 76%, a growth at 0.1 µM [2] of 106% and a growth at 100 µM [3] of -20%. It also gave a growth at 1 µM [4] of 71%, a growth at 10 µM [5] of 14% and a GI50 [6] of 4.37 µM. For the same compound, the LC50 (lethal concentration 50) [6] was over 100 µM, the TGI [6] was over 100 µM and the growth at 10 µM [7] was 34%. It also gave a growth at 0.1 µM [8] of 92%, a growth at 10 µM [9] of 14% and a growth at 100 µM [10] of 3%. The growth at 10 µM [11] was 1%, the growth at 100 µM [12] was -22% and the growth at 0.01 µM [13] was 97%. The growth at 0.1 µM [14] was 90%, the GI50 [15] was 2160 nM and the TGI [15] was 15.1 µM. The CC50 [15] was over 100 µM, the growth at 0.1 µM [16] was 90% and the Concentration killing 50% of cells (LC50) [17] was over 100 µM. The GI50 [17] was 3.61 µM, the TGI [17] was over 100 µM and the GI50 [18] was 2610 nM. The LC50 [18] was over 100 µM, the TGI [18] was 18.6 µM and the growth at 10 µM [19] was 9%. The growth at 0.01 µM [20] was 104%, the growth at 100 µM [21] was 1% and the growth at 10 µM [22] was -41%. The growth at 100 µM [23] was -48%, the growth at 0.01 µM [24] was 89% and the GI50 [25] was 2.69 µM. It also gave a TGI [25] of over 100 µM, a CC50 [25] of over 100 µM and a growth at 1 µM [26] of 82%. For the same compound, the growth at 0.01 µM [27] was 103% and the growth at 0.01 µM [28] was 99%.

In the case of `COc1ccc(-c2nn3cc(-c4cccc(N)c4)nc3s2)cc1`, the growth at 1 µM [1] is reported as 77%, the growth at 0.1 µM [2] is reported as 101% and the growth at 100 µM [3] is reported as -48%. It also gave a growth at 1 µM [4] of 57%, a growth at 10 µM [5] of 26% and a GI50 [6] of 6.79 µM. The LC50 (lethal concentration 50) [6] was over 100 µM, the TGI [6] was 31.7 µM and the growth at 10 µM [7] was 51%. It also gave a growth at 0.1 µM [8] of 95%, a growth at 10 µM [9] of 10% and a growth at 100 µM [10] of -8%. For the same compound, the growth at 10 µM [11] was 13%, the growth at 100 µM [12] was -34% and the growth at 0.01 µM [13] was 106%. The growth at 0.1 µM [14] was 76%, the GI50 [15] was 2880 nM and the TGI [15] was 29.3 µM. For the same compound, the CC50 [15] was over 100 µM, the growth at 0.1 µM [16] was 103% and the Concentration killing 50% of cells (LC50) [17] was over 100 µM. The GI50 [17] was 5.34 µM, the TGI [17] was 27.5 µM and the GI50 [18] was 2580 nM. The LC50 [18] was 89.6 µM, the TGI [18] was 14.8 µM and the growth at 10 µM [19] was -2%. The growth at 0.01 µM [20] was 103%, the growth at 100 µM [21] was -22% and the growth at 10 µM [22] was 44%. It also gave a growth at 100 µM [23] of 38%, a growth at 0.01 µM [24] of 100% and a GI50 [25] of 5.84 µM. The TGI [25] was 27.5 µM, the CC50 [25] was over 100 µM and the growth at 1 µM [26] was 77%. The growth at 0.01 µM [27] was 81% and the growth at 0.01 µM [28] was 91%.
